Assays:
[1] = compound: O=P(NN1CCOCC1)(NN1CCOCC1)Oc1ccccc1; assay: (§1) Inhibition of human BChE by double reciprocal Lineweaver-Burke plot assay
In short: (§2)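 Kinetics used the same Ellman read-out, with substrate varied: acetylthiocholine for AChE, butyrylthiocholine for BChE. Rates were taken as OD min-1 with and without inhibitor. Km and Vmax were derived from double-reciprocal Lineweaver-Burk plots of 1/V against 1/[S].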

[2] = compound: O=C(NP(=O)(NN1CCCCC1)NN1CCCCC1)c1ccccc1; assay: as §1; in short: as §2
[3] = compound: O=P(NN1CCOCC1)(NN1CCOCC1)c1ccccc1; assay: as §1; in short: as §2
[4] = compound: O=P(O)(NN1CCCCC1)Oc1ccccc1; assay: as §1; in short: as §2
[5] = compound: O=C(NP(=O)(NN1CCOCC1)NN1CCOCC1)c1ccccc1; assay: as §1; in short: as §2
[6] = compound: O=P(NN1CCOCC1)(NN1CCOCC1)Oc1ccccc1; assay: (§3) Inhibition of human AChE by double reciprocal Lineweaver-Burke plot assay; in short: as §2
[7] = compound: O=C(NP(=O)(NN1CCCCC1)NN1CCCCC1)c1ccccc1; assay: as §3; in short: as §2
[8] = compound: O=P(O)(NN1CCCCC1)Oc1ccccc1; assay: as §3; in short: as §2
[9] = compound: O=C(NP(=O)(NN1CCOCC1)NN1CCOCC1)c1ccccc1; assay: as §3; in short: as §2

| Protein | Km [1] [µM] | Vmax [1] [mM/min] | Km [2] [µM] | Vmax [2] [mM/min] | Km [3] [µM] | Vmax [3] [mM/min] | Km [4] [µM] | Vmax [4] [mM/min] | Km [5] [µM] | Vmax [5] [mM/min] | Km [6] [µM] | Vmax [6] [mM/min] | Km [7] [µM] | Vmax [7] [mM/min] | Km [8] [µM] | Vmax [8] [mM/min] | Km [9] [µM] | Vmax [9] [mM/min] |
| --- | --- | --- | --- | --- | --- | --- | --- | --- | --- | --- | --- | --- | --- | --- | --- | --- | --- | --- |
| Cholinesterase (Homo sapiens), P06276 (protein) MHSKVTIICIRFLFWFLLLCMLIGKSHTEDDIIIATKNGKVRGMNLTVFGGTVTAFLGIPYAQPPLGRLRFKKPQSLTKWSDIWNATKYANSCCQNIDQSFPGFHGSEMWNPNTDLSEDCLYLNVWIPAPKPKNATVLIWIYGGGFQTGTSSLHVYDGKFLARVERVIVVSMNYRVGALGFLALPGNPEAPGNMGLFDQQLALQWVQKNIAAFGGNPKSVTLFGESAGAASVSLHLLSPGSHSLFTRAILQSGSFNAPWAVTSLYEARNRTLNLAKLTGCSRENETEIIKCLRNKDPQEILLNEAFVVPYGTPLSVNFGPTVDGDFLTDMPDILLELGQFKKTQILVGVNKDEGTAFLVYGAPGFSKDNNSIITRKEFQEGLKIFFPGVSEFGKESILFHYTDWVDDQRPENYREALGDVVGDYNFICPALEFTKKFSEWGNNAFFYYFEHRSSKLPWPEWMGVMHGYEIEFVFGLPLERRDNYTKAEEILSRSIVKRWANFAKYGNPNETQNNSTSWPVFKSTEQKYLTLNTESTRIMTKLRAQQCRFWTSFFPKVLEMTGNIDEAEWEWKAGFHRWNNYMMDWKNQFNDYTSKKESCVGL | 85 | 66.4 | 75 | 55.6 | 67 | 71.4 | 67 | 27.8 | 50 | 23.5 | – | – | – | – | – | – | – | – |
| Acetylcholinesterase (Homo sapiens), P22303 (protein) MRPPQCLLHTPSLASPLLLLLLWLLGGGVGAEGREDAELLVTVRGGRLRGIRLKTPGGPVSAFLGIPFAEPPMGPRRFLPPEPKQPWSGVVDATTFQSVCYQYVDTLYPGFEGTEMWNPNRELSEDCLYLNVWTPYPRPTSPTPVLVWIYGGGFYSGASSLDVYDGRFLVQAERTVLVSMNYRVGAFGFLALPGSREAPGNVGLLDQRLALQWVQENVAAFGGDPTSVTLFGESAGAASVGMHLLSPPSRGLFHRAVLQSGAPNGPWATVGMGEARRRATQLAHLVGCPPGGTGGNDTELVACLRTRPAQVLVNHEWHVLPQESVFRFSFVPVVDGDFLSDTPEALINAGDFHGLQVLVGVVKDEGSYFLVYGAPGFSKDNESLISRAEFLAGVRVGVPQVSDLAAEAVVLHYTDWLHPEDPARLREALSDVVGDHNVVCPVAQLAGRLAAQGARVYAYVFEHRASTLSWPLWMGVPHGYEIEFIFGIPLDPSRNYTAEEKIFAQRLMRYWANFARTGDPNEPRDPKAPQWPPYTAGAQQYVSLDLRPLEVRRGLRAQACAFWNRFLPKLLSATDTLDEAERQWKAEFHRWSSYMVHWKNQFDHYSKQDRCSDL | – | – | – | – | – | – | – | – | – | – | 47 | 37 | 45 | 40 | 51 | 11.1 | 49 | 55.5 |
